Results reported in ChEMBL document CHEMBL1137111, “Application of multi-component reactions to antimalarial drug discovery. Part 1: Parallel synthesis and antiplasmodial activity of new 4-aminoquinoline Ugi adducts” (Bioorg Med Chem Lett, 2004).

Key:
Assay type in all cases: functional, organism-based
[1] = system: Plasmodium falciparum; assay: Antimalarial activity against chloroquine-sensitive Plasmodium falciparum D10
[2] = system: Plasmodium falciparum; assay: Antimalarial activity against chloroquine-resistant Plasmodium falciparum K1
[3] = system: Plasmodium falciparum; assay: Antimalarial activity against chloroquine-resistant Plasmodium falciparum W2
In short: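 W2 parasites in RPMI-1640 with 10% human serum, synchronized with 5% D-sorbitol. From ring stage, exposed 48 h to a concentration series added from DMSO stocks (≤0.1% DMSO; controls 0.1% DMSO). Fixed 48 h in 1% formaldehyde/PBS pH 7.4 at room temperature, stained with 1 nM YOYO-1, and parasitemia read by flow cytometry. IC50 from % control parasitemia by nonlinear regression, duplicate experiments.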

CC(C)(C)NC(=O)CN(CCCNc1ccnc2cc(Cl)ccc12)C(=O)c1cnccn1
IC50 [1]: 1.37 µM
IC50 [2]: 2.29 µM
IC50 [3]: 1.65 µM

CC(C)(C)NC(=O)CN(CCNc1ccnc2cc(Cl)ccc12)C(=O)c1cnccn1
IC50 [1]: 0.71 µM
IC50 [2]: 1.13 µM
IC50 [3]: 1.19 µM

O=C(CN(CCCNc1ccnc2cc(Cl)ccc12)C(=O)c1ccncc1)NC1CCCCC1
IC50 [1]: 0.23 µM
IC50 [2]: 0.07 µM
IC50 [3]: 1.56 µM

O=C(CN(CCCNc1ccnc2cc(Cl)ccc12)C(=O)c1cnccn1)NC1CCCCC1
IC50 [1]: 0.24 µM
IC50 [2]: 0.52 µM
IC50 [3]: 0.87 µM

O=C(CN(CCNc1ccnc2cc(Cl)ccc12)C(=O)c1ccncc1)NC1CCCCC1
IC50 [1]: 0.54 µM
IC50 [2]: 0.53 µM
IC50 [3]: 0.61 µM

CC(C)(C)NC(=O)CN(CCNc1ccnc2cc(Cl)ccc12)C(=O)c1ccncc1
IC50 [1]: 1.06 µM
IC50 [2]: 1.1 µM
IC50 [3]: 0.99 µM

O=C(CN(CCCNc1ccnc2cc(Cl)ccc12)C(=O)c1ccc(O)cc1O)NC1CCCCC1
IC50 [1]: 1.67 µM
IC50 [2]: 3.82 µM
IC50 [3]: 5.93 µM

O=C(CN(CCNc1ccnc2cc(Cl)ccc12)C(=O)c1cnccn1)NC1CCCCC1
IC50 [1]: 0.79 µM
IC50 [2]: 1.35 µM
IC50 [3]: > 10 µM

CC(C)(C)NC(=O)CN(CCCNc1ccnc2cc(Cl)ccc12)C(=O)c1ccncc1
IC50 [1]: > 20 µM
IC50 [2]: 18.2 µM
IC50 [3]: 3.8 µM
